Legend:
[1] = system: Canis familiaris; test: Positive inotropic activity after intravenous administration of 10 ug/kg (dose) to anesthetized dog; type: functional, Canis lupus familiaris
How it was run: (§1)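 Dogs were anesthetized and intubated. Compound was given through a saphenous vein cannula, in 0.9% saline, 0.5 h after the standard quinazoline at 50 µg/kg, following a 0.75 h equilibration. The cycle was repeated once control levels returned, with at least 0.5 h between doses. LVP was recorded by a Millar catheter via the carotid artery and differentiated to dP/dtmax. Results are % increase in dP/dtmax, and also potency relative to the standard in the same dog: (%drug/%standard)×(dose standard/dose drug).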

[2] = system: Canis familiaris; test: 0.125 mg/kg of compound was administered orally to conscious adult Beagle dogs (n=4) and the effects on cardiac contractility was determined after 3 hr; type: functional, Canis lupus familiaris, Heart
How it was run: (§2)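 Conscious dogs (n = 4) were dosed orally by gavage with a solution of compound. The QA interval is the time in ms from the ECG R wave to the up-stroke of the arterial pressure pulse, measured by computer. Recordings were taken every 0.16 h from 0.5 h predose to 4 h postdose. Each point is the mean of six consecutive 8-s sets. Results are the change from the mean predose value, as mean ± SEM.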

[3] = system: Canis familiaris; test: 0.125 mg/kg of compound was administered orally to conscious adult Beagle dogs and the effects on cardiac contractility was determined after 1 hr; type: functional, Canis lupus familiaris, Heart; how it was run: as §2
[4] = system: Canis familiaris; test: Inotropic potencies relative to 4-[4-[2-(1,1-dioxo-2-isothiazolidinyl)ethyl]-1-piperidinyl]-6,7-dimethoxyquinazoline (50 ug/kg) in anesthetized dog; type: functional, Canis lupus familiaris; how it was run: as §1
[5] = system: Canis familiaris; test: Positive inotropic activity after intravenous administration of 50 ug/kg (dose) to anesthetized dog; type: functional, Canis lupus familiaris; how it was run: as §1
[6] = system: Canis familiaris; test: 0.5 mg/kg of compound was administered orally to conscious adult Beagle dogs and the effects on cardiac contractility was determined after 1 hr; type: functional, Canis lupus familiaris, Heart; how it was run: as §2
[7] = system: Canis familiaris; test: 0.5 mg/kg of compound was administered orally to conscious adult Beagle dogs (n=4) and the effects on cardiac contractility was determined after 3 hr; type: functional, Canis lupus familiaris, Heart; how it was run: as §2
[8] = system: Canis familiaris; test: 0.25 mg/kg of compound was administered orally to conscious adult Beagle dogs (n=4) and the effects on cardiac contractility was determined after 3 hr; type: functional, Canis lupus familiaris, Heart; how it was run: as §2
[9] = system: Canis familiaris; test: 0.25 mg/kg of compound was administered orally to conscious adult Beagle dogs and the effects on cardiac contractility was determined after 1 hr; type: functional, Canis lupus familiaris, Heart; set-up: unit: ms; how it was run: as §2
[10] = system: Canis familiaris; test: 2.0 mg/kg of compound was administered orally to conscious adult Beagle dogs and the effects on cardiac contractility was determined after 1 hr; type: functional, Canis lupus familiaris, Heart; how it was run: as §2
[11] = system: Canis familiaris; test: 2.0 mg/kg of compound was administered orally to conscious adult Beagle dogs (n=4) and the effects on cardiac contractility was determined after 3 hr; type: functional, Canis lupus familiaris, Heart; how it was run: as §2
[12] = system: Canis familiaris; test: Positive inotropic activity after intravenous administration of 50 ug/kg (dose) to anesthetized dogs; type: functional, Canis lupus familiaris; how it was run: as §1
[13] = system: Canis familiaris; test: Positive inotropic activity after intravenous administration of 25 ug/kg (dose) to anesthetized dog; type: functional, Canis lupus familiaris
[14] = system: Canis familiaris; test: 0.25 mg/kg compound was administered orally to conscious adult Beagle dogs (n=4) and the effects on cardiac contractility was determined after 3 hr; type: functional, Canis lupus familiaris, Heart; how it was run: as §2
[15] = system: Canis familiaris; test: Positive inotropic activity after intravenous administration of 12.5 ug/kg (dose) to anesthetized dog; type: functional, Canis lupus familiaris; how it was run: as §1
[16] = system: Canis familiaris; test: 0.25 mg/kg of compound was administered orally to conscious adult Beagle dogs and the effects on cardiac contractility was determined after 3 hr; type: functional, Canis lupus familiaris, Heart; how it was run: as §2

Structure (SMILES)	Increase in dP/dTmax [1]	Relative inotropic potency [4]	Increase in dP/dTmax [5]	further results
Cc1cc(-n2cc(C#N)nc2C)cc2ccc(O)nc12	30%	3		Decrease in QA interval [2]: 15; Decrease in QA interval [3]: 15
Cc1nc(C)n(-c2cc(C)c3nc(O)ccc3c2)c1S(C)(=O)=O		0.1	5%	
Cc1cn(-c2cc(C)c3nc(O)ccc3c2)c(-c2ccccc2)n1		0.3	15%	
Cc1cc(-n2cc(C(=O)c3ccccc3)nc2C)cc2ccc(O)nc12		0.5	31%	
CSc1c(C)nc(C)n1-c1cc(C)c2nc(O)ccc2c1		0.9	28%	
Cc1nc(C)n(-c2cc(C)c3nc(O)ccc3c2)c1[S+](C)[O-] (stereo not given)		0.2	7%	
Cc1cn(-c2cc(C)c3nc(O)ccc3c2)c(I)n1	59%	5.7		
CC(=O)c1nc(C)cn1-c1cc(C)c2nc(O)ccc2c1		0.3	15%	
Cc1nc(C)n(-c2cc(C)c3nc(O)ccc3c2)c1I		0.5	17%	
Cc1cc(-n2cc(-c3ccccc3)nc2C)cc2ccc(O)nc12	15%	2.4		Decrease in QA interval [6]: 13; Decrease in QA interval [7]: 10
Cc1cn(-c2cc(C)c3nc(O)ccc3c2)c(C#N)n1	53%	4.1		Decrease in QA interval [8]: 15; Decrease in QA interval [9]: 15
Cc1cc(-n2cc(Cl)nc2C)cc2ccc(O)nc12	50%	5.6		
Cc1nc(C)n(-c2cc(C)c3nc(O)ccc3c2)c1Br		0.7		Decrease in QA interval [10]: 12; Decrease in QA interval [11]: 13; Increase in dP/dTmax [12]: 26%
Cc1cc(-n2cc(I)nc2C)cc2ccc(O)nc12	11%	2.6		
CCC(=O)c1cn(-c2cc(C)c3nc(O)ccc3c2)c(C)n1		0.9	29%	
CC(=O)c1c(C)nc(C)n1-c1cc(C)c2nc(O)ccc2c1		0.4	16%	Decrease in QA interval [10]: 6; Decrease in QA interval [11]: 10
CC(=O)c1cn(-c2cc(C)c3nc(O)ccc3c2)c(C)n1	36%	2.6		Decrease in QA interval [8]: 19; Decrease in QA interval [9]: 17
CSc1cn(-c2cc(C)c3nc(O)ccc3c2)c(C)n1	53%	5		
Cc1cc(-n2cc([S+](C)[O-])nc2C)cc2ccc(O)nc12 (stereo not given)		0.7	65%	
Cc1cc(-n2cc(C(=O)C(C)C)nc2C)cc2ccc(O)nc12		0.6	24%	
Cc1nc(C)n(-c2cc(C)c3nc(O)ccc3c2)c1C#N		1.1	70%	Decrease in QA interval [8]: 15; Decrease in QA interval [9]: 11
Cc1cc(-n2cc(S(C)(=O)=O)nc2C)cc2ccc(O)nc12		0.3	25%	
Cc1nc(C)n(-c2cc(C)c3nc(O)ccc3c2)c1Cl	32%	2.9		Decrease in QA interval [2]: 10; Decrease in QA interval [3]: 12
Cc1[nH]c(=O)c(C#N)cc1-c1ccncc1 [MILRINONE]		1.6		Decrease in QA interval [9]: 13; Increase in dP/dTmax [13]: 46%; Decrease in QA interval [14]: 7
Cc1cn(-c2cc(C)c3[nH]c(=O)ccc3c2)c(C)n1 [NANTERINONE]		7.6		Increase in dP/dTmax [15]: 40%; Decrease in QA interval [9]: 16; Decrease in QA interval [16]: 17

— ChEMBL document CHEMBL1124527, “2(1H)-quinolinones with cardiac stimulant activity. 3. Synthesis and biological properties of 6-imidazol-1-yl derivatives” (1989)
